The text below walks through data of PMC7224360 (Peptide science (Hoboken, N.J.), 2018).

Series [1] has as its system adenylyl cyclase (AC6) in N18TG2 cells. The series is described as follows: Inhibition of forskolin-stimulated cAMP accumulation in N18TG2 cells. It is filed as cell-based. The following applies: for Inhibition of cAMP accumulation at 100 µM versus IL4 or IL4pSer402: forskolin 1 µM, peptide 100 µM, n=3.
For series [2], the system named is Gαo (N18TG2 membranes). In words: [35S]GTPγS binding, antibody-capture SPA, Gαo, N18TG2 membranes. The format is biochemical. The essentials:
(§1)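 N18TG2 neuroblastoma membranes (5 µg protein) were incubated with [35S]GTPγS plus WIN55212–2 (1 µM), unphosphorylated IL4 peptide (100 µM) or phosphopeptides (20–100 µM). Captured by SPA with anti-Gαo (n=3–4) or anti-Gαi3 (n=3–5) antibody. Specific binding (CPM) = total minus non-specific. Normalised to mean WIN55212–2 stimulation as 100%. Mean ± SEM; one-way ANOVA with Dunnett's post hoc test.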

Series [3] concerns Gαi3 (N18TG2 membranes). In words: [35S]GTPγS binding, antibody-capture SPA, Gαi3, N18TG2 membranes. The following applies: for [35S]GTPγS binding to Gαi3 compared with IL4: N18TG2 membranes (5 µg protein), peptides up to 100 µM, IL4 100 µM, n=3-5. It is filed as biochemical. The gist of the method: as §1
A general note: GTPγS resists hydrolysis and so accumulates on activated G proteins.

In series [4] the test system is Gi/o. The following applies: cited from earlier work.
Series [5] relates to cAMP (Gi/o pathway); Chinese hamster ovary cells without CB1R. The note with it: cited from earlier work.
The conditions of series [6]: cited from earlier work.
Series [7] is described as follows: NMR secondary structure. It is filed as physicochemical. The note with it: average of representative NMR conformers, SDS micelles. The gist of the method: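 Test peptides at 5 mM in 90% H2O/10% D2O, pH 4.5, with perdeuterated SDS (300 mM) added to give a peptide:detergent ratio of 1:60. 1D spectra were recorded at 300–320 K. DQF-COSY, TOCSY and NOESY spectra were acquired, with 340 ms NOESY used for restraints (1.8–2.7, 1.8–3.5 or 1.8–5 Å). CYANA generated 50 structures and the 20 with lowest target function were kept. Structures were energy-minimised and refined with 3JHNHα-derived dihedrals. Secondary shifts are relative to random-coil values.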

Series [8] is described as follows: Circular dichroism spectropolarimetry in membrane-mimetic solvents. The format is physicochemical. The following applies: 75 μM peptide; for CD conformation in phosphate buffer: Na2HPO4/KH2PO4 buffer, pH 7.0; for CD conformation in SDS: SDS in phosphate buffer; for CD conformation in methanol: methanol (up to 50%); for CD isodichroic point: SDS titration. (CD spectra are sensitive to the conformation of chiral molecules.)

The mark [9] stands for this setting: at reported concentrations, ANOVA, Dunnett's.

“Also recorded” adds a separate entry of the source.

Consider `CCCCCCC(C)(C)c1ccc([C@@H]2C[C@H](O)CC[C@H]2CCCO)c(O)c1` [CP55940, reference compound], for which, in series [1] (N18TG2 cells, CP55940 versus CP55940 plus SR141716, **P<0.005), the “Effect of SR141716 on inhibition of cAMP accumulation by CP55940” value is “Significant difference was found between CP55940 and CP55940 plus SR141716”. For the same molecule, the “CP55940-inhibited cAMP with versus without bradykinin, significance” value in series [1] (forskolin 1 µM or secretin 30 nM, *P<0.05, **P<0.005, n=3–7) is “significant difference was found comparing the effect of CP55940 with and without BK”.

On to `Cc1c(C(=O)c2cccc3ccccc23)c2cccc3c2n1[C@H](CN1CCOCC1)CO3` [WIN55212–2, reference compound], for which, in series [2] (WIN55212–2 1 µM, N18TG2 membranes, anti-Gαo SPA, mean ± SEM), the “% over stimulation by WIN55212–2, Go” value amounted to 19±2.8%. Moreover, the “Significance of Gαo stimulation versus basal” value in series [2] (setting [9]) is given as “significantly different from basal”. In addition, the “Significance of Gi3 stimulation by WIN55212–2 versus IL4” value in series [3] (ANOVA, Dunnett's, **P<0.005) is listed as “significantly different compared to IL4 in Gi3”. Also, the “% over stimulation by WIN55212–2, Gi3” value in series [3] (WIN55212–2 1 µM, N18TG2 membranes, anti-Gαi3 SPA, mean ± SEM) was 62.7 ±6.6%. Moreover, the “Significance of Gαi3 stimulation versus basal” value in series [3] (setting [9]) was “significantly different from basal”.

For `CN(C)CCCn1cc(C2=C(c3c[nH]c4ccccc34)C(=O)NC2=O)c2ccccc21` [bisindolylmaleimide 1, reference compound], the “Effect of PKC inhibitor on bradykinin augmentation of CP55940 response” value in series [1] (N18TG2 cells, bisindolylmaleimide I 100 nM, bradykinin 100 nM, Fig. 7C) is on record as “reversed by the PKC inhibitor”.

As to RSKDLRHAFRSMFPSSE [IL4], in series [4], the “Autonomous G protein activation” value was “can activate G proteins autonomously as a pepducin”. The “Reduction of cAMP levels” value in series [5] (CB1R-independent) is “able to reduce cAMP levels in a CB1R-independent manner”. Moreover, the “Functional activity in absence of CB1R expression” value in series [5] (Chinese hamster ovary cells without CB1R) is “still functional”. Further, the “Conformation of unphosphorylated IL4 in SDS micelles” value in series [6] (SDS micelles, CD and NMR) is recorded as “induced significant helical structure”. The “CD conformation of unphosphorylated IL4 in aqueous environment” value in series [6] (aqueous) is recorded as “random coil conformation”. Also, in series [7], the “Distance between Cα carbons of Arg401 and Glu417” value (from here on “Distance between Cα carbons”) is on record as 26 Å.

In the case of RSKDLRHAFRSMFPpSSE [IL4pSer415], in series [8], the “CD conformation in 90% TFE” value was “a slight shift toward helicity was initiated”, the “CD conformation in phosphate buffer” value is “random coil”, the “CD conformation in SDS” value was “induction of α-helix in SDS” and the “CD conformation in TFE” value was “random coil”. For the same molecule, the “CD conformation in methanol” value in series [8] was “random coil”. For the same molecule, the “Inhibition of cAMP accumulation at 100 µM versus IL4 or IL4pSer402” value in series [1] (N18TG2 cells) was “inhibited cAMP accumulation to a greater extent than IL4 or IL4pSer402; also recorded: more efficaciously than IL4 and IL4pSer402”. Besides, the “[35S]GTPγS binding to Gαi3 compared with IL4” value in series [3] is on record as “more efficacious than IL4; also recorded: higher efficacy than IL4”. The “Distance between Cα carbons” value in series [7] stood at 21.52 Å.

Regarding RSKDLRHAFRpSMFPSSE [IL4pSer411], in series [2] (ANOVA, Dunnett's, ***P<0.0001), the “Significance of Gαo stimulation versus WIN55212–2 and IL4” value is “significantly different compared to WIN55212–2 and IL4”. Besides, in series [2] (N18TG2 membranes, WIN55212–2 1 µM, IL4 100 µM), the “[35S]GTPγS binding to Gαo, fold greater than WIN55212–2 or IL4” value is reported as 3 fold. Also, in series [8], the “CD conformation in phosphate buffer” value was “random coil structure”, the “CD conformation in SDS” value was “characteristics of α-helical structure”, the CD isodichroic point is on record as 203 nm and the “CD conformation in TFE” value was “random coil structure”. For the same molecule, the “CD conformation in methanol” value in series [8] is recorded as “random coil structure”. Further, the “CD negative minimum wavelength in phosphate buffer” value in series [8] (phosphate buffer pH 7.0) is on record as 198 nm. In series [1] (N18TG2 cells), the “Inhibition of cAMP accumulation at 100 µM versus IL4 or IL4pSer402” value is “inhibited cAMP accumulation to a greater extent than IL4 or IL4pSer402; also recorded: more efficaciously than IL4 and IL4pSer402”. Further, the “Significance of Gi3 stimulation versus WIN55212–2 (not versus IL4)” value in series [3] (ANOVA, Dunnett's, *P<0.05) is listed as “significantly different compared to WIN55212–2 but not IL4”. Also, the “[35S]GTPγS binding to Gαi3 compared with IL4” value in series [3] is “more efficacious than IL4”. Moreover, the “Distance between Cα carbons” value in series [7] came to 23.68 Å.

On to RpSKDLRHAFRSMFPSSE [IL4pSer402], for which, in series [8], the “CD conformation in 90% TFE” value is “α-Helical conformation”, the “CD conformation in SDS” value is reported as “α-Helical conformation” and the CD isodichroic point came to 203 nm. In addition, in series [8] (CD), the “Lowest TFE concentration inducing helical conformation” value is listed as 40 % TFE and the “Methanol concentration at which helical conformation is induced” value was determined as 50 % methanol. Also, in series [3], the “[35S]GTPγS binding to Gαi3 compared with IL4” value was “not different between IL4 and IL4pSer402”. Besides, the “Distance between Cα carbons” value in series [7] came out at 23.61 Å.
